From ChEMBL document CHEMBL1250535, “Synthesis, anti-fungal and 1,3-β-D-glucan synthase inhibitory activities of caffeic and quinic acid derivatives” (Bioorg Med Chem, 2010)
Values after ≈ are worked out from the molar mass of the structure shown. Starred links: 1 amine or outer side, 2 acyl side, 3 side chain; linkers in the order of their positions; H or OH if unused. Positions of bridges follow the written chain, without caps; N, C: chain ends. Non-standard residues stand in square brackets, D forms with d. Residues, ends and D or L forms follow the SMILES beside them. *: point of attachment. Orn(4R-OH,5R-OH) = O=C([C@H](C[C@@H](O)[C@@H](O)N[*:3])N[*:1])[*:2]; hTyr(3S-OH,4S-OH) = N[C@H](C(=O)O)[C@H](O)[C@@H](O)c1ccc(O)cc1; Pro(3S-OH,4S-Me) = C[C@H]1CN[C@H](C(=O)O)[C@H]1O; Palmitoyl = CCCCCCCCCCCCCCCC(=O)*; Hyp = O=C(O)[C@@H]1C[C@@H](O)CN1

Legend:
Candida albicans = experiment: Antifungal activity against Candida albicans by NCCLS method; assay type: functional
Method in brief: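 Broth dilution per NCCLS against Candida albicans NBRC 1594.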

Beta-1,3-glucan synthase = target: T1, Beta-1,3-glucan synthase (Candida albicans, UniProt O13383); experiment: Inhibition of Candida albicans 1,3 beta-D-glucan synthase
T1 sequence (O13383 whole entry): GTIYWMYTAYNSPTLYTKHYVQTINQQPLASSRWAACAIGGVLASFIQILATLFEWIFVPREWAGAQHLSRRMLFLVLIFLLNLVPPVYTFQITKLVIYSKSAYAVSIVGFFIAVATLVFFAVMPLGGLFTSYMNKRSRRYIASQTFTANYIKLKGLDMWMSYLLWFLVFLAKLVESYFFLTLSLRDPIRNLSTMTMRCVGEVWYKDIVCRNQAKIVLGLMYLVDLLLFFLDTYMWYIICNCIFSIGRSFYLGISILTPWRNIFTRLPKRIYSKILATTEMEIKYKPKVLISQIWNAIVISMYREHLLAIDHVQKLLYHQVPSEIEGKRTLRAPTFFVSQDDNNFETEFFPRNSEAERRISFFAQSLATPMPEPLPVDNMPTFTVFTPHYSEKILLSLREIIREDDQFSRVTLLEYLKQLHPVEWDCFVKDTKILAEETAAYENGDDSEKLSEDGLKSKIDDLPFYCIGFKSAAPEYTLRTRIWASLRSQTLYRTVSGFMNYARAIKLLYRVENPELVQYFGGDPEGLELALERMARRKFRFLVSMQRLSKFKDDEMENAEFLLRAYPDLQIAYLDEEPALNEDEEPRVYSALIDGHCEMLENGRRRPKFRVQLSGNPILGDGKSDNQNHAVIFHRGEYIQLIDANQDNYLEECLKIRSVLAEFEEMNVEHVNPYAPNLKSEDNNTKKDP
Method in brief: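 Membrane-bound enzyme prepared from Candida albicans. Reaction mix: 50 mM Tris–HCl pH 7.5, 0.5 mM EDTA, 25 mM KF, GTPγS, 0.75% BSA, 5.0 mM UDP-Glc, with and without test compound. Started by adding enzyme, run 20 min at 30 °C, stopped by heating 10 min at 96 °C. Glucan formed quantified by a 1,3-β-D-glucan-dependent enzyme cascade (BGSTAR kit).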

Row | Structure (SMILES) | MIC (Candida albicans) | IC50 (Beta-1,3-glucan synthase)
1 | CCCCCCCCCCCCCCCC(=O)N[C@H]1C[C@@H](O)[C@@H](O)NC(=O)[C@@H]2[C@@H](O)[C@@H](C)CN2C(=O)[C@H]([C@@H](C)O)NC(=O)[C@H]([C@H](O)[C@@H](O)c2ccc(O)cc2)NC(=O)[C@@H]2C[C@@H](O)CN2C(=O)[C@H]([C@@H](C)O)NC1=O [ACULEACIN A] (Palmitoyl-[Orn(4R-OH,5R-OH)]T[Hyp][hTyr(3S-OH,4S-OH)]T[Pro(3S-OH,4S-Me)]; lactam 1-C) | 0.23 µM (≈ 0.238 µg/mL) | 8 µM
2 | CCCCCCCCOc1ccc(NC(=O)C(CCCNC(=O)OC(C)(C)C)NC(=O)/C=C/c2ccc(O)c(O)c2)cc1 (centres undefined) | 27 µM (≈ 16.1 µg/mL) | 52 µM
3 | CCCCCCCCOc1ccc(NC(=O)C(CC(=O)OC(C)(C)C)NC(=O)/C=C/c2ccc(O)c(O)c2)cc1 (centres undefined) | 29 µM (≈ 16.1 µg/mL) | 58 µM
4 | CCCCCCCCOc1ccc(NC(=O)C(CC(=O)O)NC(=O)[C@]2(O)C[C@@H](O)[C@@H](O)[C@H](OC(=O)/C=C/c3ccc(O)c(O)c3)C2)cc1 (some centres undefined) | 48 µM (≈ 32.3 µg/mL) | > 48 µM
5 | CCCCCCCCOc1ccc(NC(=O)C(CCCN)NC(=O)/C=C/c2ccc(O)c(O)c2)cc1 (centres undefined) | 4 µM (≈ 1.99 µg/mL) | 22 µM
6 | CCCCCCCCOc1ccc(NC(=O)C(CCCN)NC(=O)[C@]2(O)C[C@@H](O)[C@@H](O)[C@H](OC(=O)/C=C/c3ccc(O)c(O)c3)C2)cc1 (some centres undefined) | 6 µM (≈ 4.03 µg/mL) | 15 µM
7 | CCCCCCCCOc1ccc(NC(=O)C(NC(=O)/C=C/c2ccc(O)c(O)c2)C(C)OC(C)(C)C)cc1 (centres undefined) | 15 µM (≈ 8.11 µg/mL) | 37 µM
8 | CCCCCCCCOc1ccc(NC(=O)C(CC(=O)O)NC(=O)/C=C/c2ccc(O)c(O)c2)cc1 (centres undefined) | 64 µM (≈ 31.9 µg/mL) | > 64 µM
9 | CCCCCCCCOc1ccc(NC(=O)C(NC(=O)/C=C/c2ccc(O)c(O)c2)C(C)O)cc1 (centres undefined) | 8.3 µM (≈ 4.02 µg/mL) | > 66 µM
10 | O=C(/C=C/c1ccc(O)c(O)c1)O[C@@H]1C[C@](O)(C(=O)O)C[C@@H](O)[C@H]1O [CHLOROGENIC ACID] | > 181 µM | > 90 µM
11 | CCCCCCCCOc1ccc(NC(=O)/C=C/c2ccc(O)c(O)c2)cc1 | 84 µM (≈ 32.2 µg/mL) | > 84 µM

More lines, now with the values ahead:

Row | MIC (Candida albicans) | IC50 (Beta-1,3-glucan synthase) | Structure (SMILES)
12 | > 129 µM | > 65 µM | CCCCCCCCOc1ccc(NC(=O)C(NC(=O)[C@]2(O)C[C@@H](O)[C@@H](O)[C@H](O)C2)C(C)O)cc1 (some centres undefined)
13 | 16 µM (≈ 8.15 µg/mL) | 53 µM | CCCCCCCCOc1ccc(NC(=O)C(CCCN)NC(=O)[C@]2(O)C[C@@H](O)[C@@H](O)[C@H](O)C2)cc1 (some centres undefined)
14 | > 125 µM | > 63 µM | CCCCCCCCOc1ccc(NC(=O)C(CC(=O)O)NC(=O)[C@]2(O)C[C@@H](O)[C@@H](O)[C@H](O)C2)cc1 (some centres undefined)
15 | 12 µM (≈ 7.9 µg/mL) | > 49 µM | CCCCCCCCOc1ccc(NC(=O)C(NC(=O)[C@]2(O)C[C@@H](O)[C@@H](O)[C@H](OC(=O)/C=C/c3ccc(O)c(O)c3)C2)C(C)O)cc1 (some centres undefined)
16 | 81 µM (≈ 32 µg/mL) | > 81 µM | CCCCCCCCOc1ccc(NC(=O)[C@]2(O)C[C@@H](O)[C@@H](O)[C@H](O)C2)cc1
17 | 14 µM (≈ 7.81 µg/mL) | 41 µM | CCCCCCCCOc1ccc(NC(=O)[C@]2(O)C[C@@H](O)[C@@H](O)[C@H](OC(=O)/C=C/c3ccc(O)c(O)c3)C2)cc1
